FN deposition inh – fibronectin deposition inhibition; AH1F fibroblasts, Alexa488-fibronectin deposition fluorescence, overnight; 350,000 tested, 0.086% active; inhibition, % at 12.6 µM;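 active = mean inhibition across replicates of 30% or more, regardless of how many single replicates reach that level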;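 also: positive control wells lacked labelled fibronectin entirely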
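Assay system: AH1F fibroblast monolayer, labelled fibronectin deposition. Amount: 10000 cells per well. Also added: labelled fibronectin 24 nM. Compound: single-point pinned compound. Incubation: cell attachment 1 h, compound and FN exposure overnight. Detection: fluorescence after three HBSS washes, excitation 485 nm, emission 525 nm. Read-out: inhibition of fibronectin deposition signal.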
HIV Env fusion – blocks HIV Env-driven cell-cell fusion; HeLa-JRFL Env/CEM21 cell fusion, luciferase; inhibition, % at 12.3 µM; 360,000 tested, 1.1% active; AID 651610;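 active = mean replicate inhibition score of at least 50 and every replicate individually at or above 50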;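 also: 0% = plate neutral controls and 100% = maraviroc near 300 nM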
S100A4 MyoIIA – inhibitors of human S100A4 binding to myosin IIA peptide; inhibition, % at 10.7 µM; AID 652163; 360,000 tested, 0.14% active; S100A4/TAMRA-MyoIIA peptide fluorescence polarization;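 active = mean inhibition of at least 70% across replicates, with every replicate also reaching that level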
Target sequence (P26447 whole entry, looked up): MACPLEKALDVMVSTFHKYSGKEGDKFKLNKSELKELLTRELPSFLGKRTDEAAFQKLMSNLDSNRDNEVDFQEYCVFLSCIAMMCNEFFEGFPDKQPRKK
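Material: S100A4 monomer protein / Buffer or medium: 50 mM HEPES pH 7.2, 10 mM CaCl2, 100 mM KCl / Times: 5 min incubation before reading / Benchmarks: neutral control DMSO, positive control TFP / Reagent: labelled myosin peptide probe, 5 nM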
Vif imaging – inhibitors of HIV Vif; inhibition, % at 7.49 µM; HEK293T cells, Vif self-association by quenched fluorescence, imaging, 24 h; 340,000 tested, 0.35% active; in the data active = inhibition above about 50%, passing the limit was not always enough
Ecoli rRNA inh – selective bacterial rRNA inhibition in E. coli. E. coli WT GFP vs humanized-ribosome RFP mutants, fluorescence, 24 h; active compounds read low; DMSO median 0, no signal -100. 350,000 tested, 1.6% active. GFP signal change (wild-type ribosome), % (no concentration beside the values). AID 720706;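 active = significant combined selectivity score with lowered wild-type GFP, culture density cut under 30%, mutant RFP and density less affected; inactive = any of these conditions unmet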
miR-122 sensor – blocks miR-122 activity in Huh7 sensor cells. Huh7 miR-122 Renilla luciferase sensor, 48 h; neutral wells = 0, positive control = 100. activation (reporter increase), % at 12.5 µM. 340,000 tested, 0.3% active. AID 602342;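 active = mean replicate activation score at least 90 and every replicate individually at or above 90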;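 also: higher luciferase means less miR-122 activity so hits act as miR-122 inhibitors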
An asterisk follows results filed as active; . = no result shown; ! = not confirmed by another sample; [ ] = remark or other dose. Hits are enriched below; roughly 2.6% of the tested compounds scored in any of these assays.

SMILES	FN deposition inh	HIV Env fusion	S100A4 MyoIIA	Vif imaging	Ecoli rRNA inh	miR-122 sensor
COc1cc(C(=O)Nc2nnc(S(=O)(=O)N3CCCCCC3)s2)cc(OC)c1OC	14	-14	3	-7	-31*	-4
C[C@@H]1CCCCO[C@H](CN(C)Cc2ccccc2)[C@H](C)CN([C@H](C)CO)C(=O)c2cc(NC(=O)Nc3ccccc3)ccc2O1	1	2[16.7 µM]	-7	.	3	7[16.7 µM]
COc1ccccc1CN(Cc1nc2ccccc2c(=O)[nH]1)S(=O)(=O)c1ccc2ccccc2c1	-5	98*	.	-12	.	.
COc1ccccc1/C=C/C(=O)c1ccc(Cl)cc1	.	-34	.	.	.	8
CO[C@H]1CN(C)C(=O)c2ccc(NC(=O)C3CCCCC3)cc2OC[C@@H](C)N(Cc2nccs2)C[C@H]1C	1	.	-36	.	-10	2[16.7 µM]
Cc1ccc(S(=O)(=O)N2[C@@H](c3ccc(Cl)cc3)C(C(=O)O)=CC[C@H]2c2cccc(Cl)c2)cc1	-18	-1	-11	11	-41	3
C[C@@H]1CN([C@H](C)CO)S(=O)(=O)c2ccc(-c3cncnc3)cc2O[C@@H]1CN(C)C(=O)Cc1ccccc1	.	-37[16.7 µM]	2	.	-3	2[16.7 µM]
CCOc1ccc(NS(=O)(=O)c2ccc(C(=O)N3CCN(c4ncccn4)CC3)cc2)cc1	-4	5	-17	0	-23*	1
COc1ccc(Br)c(C(=O)OCC(=O)N2CCC(Cc3ccccc3)CC2)c1	1	8	-2	-9	-35*	1
Cc1nn(C)cc1-c1n[nH]c(=S)n1-c1ccc(Cl)cc1	-3	-12	-2	-13	9	0
Cc1cc2nc(-c3cc(N4CCOCC4)ccc3[N+](=O)[O-])ccn2n1	0	-3	0	20	2	-2
C[C@@H]1CCCCO[C@@H](CN(C)C)[C@@H](C)CN([C@@H](C)CO)C(=O)c2cc(NC(=O)CCC(F)(F)F)ccc2O1	.	31[16.7 µM]	-9	.	2	7[16.7 µM]
C=CC(=O)N1C/C(=C/c2ccc(F)cc2)C(=O)/C(=C\c2ccc(F)cc2)C1	26	111*	-3	143*	-54	-13
C[C@@H]1CN([C@@H](C)CO)C(=O)Cc2cc(NS(C)(=O)=O)ccc2O[C@H]1CN(C)Cc1ccc(C(=O)O)cc1	.	-29[16.7 µM]	2	.	0	0[16.7 µM]
O=S(=O)(Cc1cc(NCc2ccccc2)nc(-c2ccncc2)n1)c1ccccc1	-1	11	0	-1	11	.
COc1ccc(-n2cnnc2SCC(=O)N2CCN(c3ccccc3)CC2)cc1	.	.	.	-12	.	3
C[C@H]1CN([C@@H](C)CO)C(=O)c2cc(NC(=O)Nc3cccc4ccccc34)ccc2O[C@H]1CN(C)S(=O)(=O)c1ccccc1	.	17[16.7 µM]	-8	.	-1	-8[16.7 µM]
CC(=O)Nc1sc2c(c1C(c1ccc(F)cc1)N1CCOCC1)CCCC2 (stereo not given)	0	90*	.	.	.	1
CC(=O)c1ccc(NC(=O)Nc2ccc(S(=O)(=O)N3CCCC3)cc2)cc1	-1	28	-2	1	-28*	.
CC(C)(C)C(=O)N1CCN(c2ccc([N+](=O)[O-])cc2-n2cccc2)CC1	-6	-5	-3	-13	3	-3
COc1ccc(NC(=O)COc2ccc(N(C)S(=O)(=O)c3ccc(Cl)cc3)cc2)cc1OC	1	57*	-1	-25	-18	-17
O=C(CN1C(=O)NC(c2ccccc2)(c2ccccc2)C1=O)NCc1cccs1	8	.	0	-13	-36*	.
C[C@@H]1CCCCO[C@H](CN(C)C(=O)Cc2ccccc2)[C@@H](C)CN([C@@H](C)CO)C(=O)c2cc(NC(=O)Nc3ccc(C(F)(F)F)cc3)ccc2O1	.	62*[16.7 µM]	2	.	5	-5[16.7 µM]
C[C@@H]1CN([C@H](C)CO)C(=O)c2cc(C#CCN(C)C)cnc2O[C@H]1CN(C)C(=O)Nc1cccc(F)c1	.	-5[16.7 µM]	-4	.	0	-5[16.7 µM]
CC(=O)c1c(C)[nH]c(C(=O)OCC(=O)Nc2ccc(Cl)c(S(=O)(=O)N(C)C)c2)c1C	2	79*	3	-6	-6	2
SMILES	FN deposition inh	HIV Env fusion	S100A4 MyoIIA	Vif imaging	Ecoli rRNA inh	miR-122 sensor
Cc1ccc(Cl)cc1N1CCN(C(=O)C2CCN(c3nnc(-n4cccc4)s3)CC2)CC1	2	56*	1	-4	2	-5
COc1ccc(-n2nnnc2-c2cnc(N3CCCC3)nc2C(F)(F)F)cc1	-11	72*	.	-40	.	-1
S=C(Nc1ccc(Nc2ccccc2)cc1)Nc1ccccn1	9	33	-2	-6	-32*	-10
CC(C)n1c(C(=O)OCC(=O)NCc2ccc3c(c2)OCO3)cc2sccc21	.	.	-6	.	-25*	-7
Cc1ccc2oc(-c3cccc(NC(=O)c4ccccn4)c3)nc2c1	-2	-1	0	-4	21	1
Cc1ccc(/C=N/NC(=O)c2cccc(S(=O)(=O)Nc3cccc(Cl)c3)c2)o1	-3	9	-2	7	-21*	.
S=c1[nH]nc(-c2cc(-c3ccccc3)n[nH]2)n1/N=C/c1cccc(Cl)c1	-6	-7	-1	-3	-17*	.
Cc1ccccc1CSCC(=O)Nc1ccccc1F	-1	-15	0	1	-25*	-2
CC1CCN(c2ccccc2NC(=O)c2cc([N+](=O)[O-])ccc2N2CCOCC2)CC1	9	60*	5	-10	-3	-6
S=C(NCC1CCCO1)Nc1ccc(Cl)cc1 (stereo not given)	2	17	-6	11	10	.
Cc1ccccc1CN1C(=O)C(C)S/C1=N/N=C/c1ccco1 (stereo not given)	-7	6	-5	-4	-23*	.
CN1[C@@H]2Cn3c(ccc(-c4cccc(F)c4)c3=O)[C@H]1[C@@H](C(=O)NCc1ccccc1)[C@@H]2CO	.	.	5	.	2	.
COC(=O)C12OCC34C(CC5C(C)=C(O)C(=O)CC5(C)C3C(O)C1O)OC(=O)C(OC(=O)C=C(C)C)C24 (stereo not given)	10	64*	0	3	10	-5
O=[N+]([O-])c1ccc(N2CCN(c3ccc([N+](=O)[O-])cc3CO)CC2)c(CO)c1	6	44	1	6	-7	-2
CC(C)N(C(=O)Nc1ccc2nsnc2c1)C(C)C	9	12	4	.	-16*	.
CCCn1c(=S)[nH]c2cc(C(=O)N3CCc4ccccc43)ccc2c1=O	5	29	.	-12	.	-6
CCN1C(=O)[C@H]2[C@@H](c3ccccc3)N3C(=O)N(c4cccc(F)c4)C(=O)[C@@]3(CC(C)C)[C@H]2C1=O	.	.	.	-1	.	-11
C[C@@H]1CN([C@@H](C)CO)C(=O)c2cc(C#C[C@@H](C)O)cnc2O[C@@H]1CN(C)C(=O)c1ccccc1	-11	0[16.7 µM]	-28	.	5	-7[16.7 µM]

From PubChem
